Data as given in ChEMBL document CHEMBL1141302, “Anti-Helicobacter pylori and thrombin inhibitory components from Chinese dragon's blood, Dracaena cochinchinensis” (J Nat Prod, 2007).
In brackets after ≈: the same amount, converted by molar mass.

Tests used:
Helicobacter pylori = test: Antibacterial activity against Helicobacter pylori ATCC 43504 by agar dilution method; assay type: functional
Procedure, shortened: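 Mueller-Hinton agar plates with 7% lysed sheep blood and 2-fold serial dilutions of compound; spots of 5 µL bacterial suspension (10^7 cfu/mL) by multipoint inoculator; 37°C for 3 days, microaerobic (5% O2, 10% CO2, 85% N2, 98% humidity). MIC read as lowest inhibitory concentration; drug-free and DMSO-dilution plates as negative controls.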

Prothrombin = Prothrombin (Homo sapiens, UniProt P00734); test: Inhibition of human thrombin
Dipeptidyl peptidase 4 = Dipeptidyl peptidase 4 (Homo sapiens, UniProt P27487); test: Inhibition of human recombinant DPP4
Procedure, shortened: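 Recombinant human DPP-IV, expressed and purified in-house, at 0.01 nM in 100 mM Hepes pH 7.5 with 10 µM Ala-Pro-AMC substrate and 2% DMSO.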

Sequence of Dipeptidyl peptidase 4 (P27487 whole entry): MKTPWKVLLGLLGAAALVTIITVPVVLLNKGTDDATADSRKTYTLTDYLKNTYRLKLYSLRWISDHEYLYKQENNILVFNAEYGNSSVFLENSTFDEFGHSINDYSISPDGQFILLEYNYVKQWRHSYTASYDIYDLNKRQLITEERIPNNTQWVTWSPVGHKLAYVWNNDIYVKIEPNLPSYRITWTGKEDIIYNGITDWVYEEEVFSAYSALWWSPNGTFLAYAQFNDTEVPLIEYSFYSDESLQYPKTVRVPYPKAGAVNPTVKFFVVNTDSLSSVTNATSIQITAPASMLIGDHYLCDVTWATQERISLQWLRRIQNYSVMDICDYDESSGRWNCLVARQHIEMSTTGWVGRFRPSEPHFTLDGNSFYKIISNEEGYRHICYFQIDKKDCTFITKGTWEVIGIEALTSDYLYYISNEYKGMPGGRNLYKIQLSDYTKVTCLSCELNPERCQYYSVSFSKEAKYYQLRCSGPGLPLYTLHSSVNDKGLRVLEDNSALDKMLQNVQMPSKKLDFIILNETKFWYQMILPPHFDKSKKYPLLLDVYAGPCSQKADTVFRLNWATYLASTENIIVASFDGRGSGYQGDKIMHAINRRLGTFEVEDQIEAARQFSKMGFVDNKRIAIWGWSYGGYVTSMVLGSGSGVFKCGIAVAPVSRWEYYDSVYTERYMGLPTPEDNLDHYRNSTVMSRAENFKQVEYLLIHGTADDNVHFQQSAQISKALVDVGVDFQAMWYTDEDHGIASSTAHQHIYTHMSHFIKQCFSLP

Row | Compound | MIC (Helicobacter pylori) | IC50 (Prothrombin) | IC50 (Dipeptidyl peptidase 4)
1 | COc1cc(O)c(C(CCc2ccc(O)cc2OC)c2ccc(O)cc2)cc1CCC(=O)c1ccc(O)cc1 (stereo not given) | 60.6 µM (≈ 32 µg/mL) | 26.3 µM | > 36.9 µM
2 | Cc1c(O)ccc2c1O[C@H](c1ccc(O)cc1)CC2 | 31.3 µM (≈ 8.02 µg/mL) | – | –
3 | COc1cc(O)c2c(c1C)O[C@H](c1ccc(O)cc1)CC2 | 55.9 µM (≈ 16 µg/mL) | – | –
4 | COc1ccc([C@@H]2CCc3ccc(O)cc3O2)cc1 | 250 µM (≈ 64.1 µg/mL) | – | –
5 | O=C(CCc1ccc(O)cc1O)c1ccc(O)cc1 | 248 µM (≈ 64.1 µg/mL) | – | –
6 | COc1cc(O)ccc1C(=O)/C=C/c1ccc(O)cc1 | 118 µM (≈ 32 µg/mL) | – | –
7 | COc1cc(O)ccc1CCC(=O)c1ccc(O)cc1 | 235 µM (≈ 64.1 µg/mL) | – | –
8 | COc1ccc(CCC(=O)c2ccc(O)cc2)c(OC)c1 | 224 µM (≈ 64.1 µg/mL) | – | –
9 | COc1cc(O)ccc1CCC(c1ccc(O)cc1)c1cc2c(c(C)c1O)O[C@@H](c1ccc(O)cc1)CC2 (stereo not given in full) | 62.5 µM (≈ 32 µg/mL) | 21.5 µM | > 39.1 µM
10 | COc1ccc2c(c1C)O[C@@H](c1ccc(O)cc1)CC2 | 59.3 µM (≈ 16 µg/mL) | – | –
11 | COc1c(O)ccc2c1OCC(Cc1ccc(O)cc1)C2 (stereo not given) | 55.9 µM (≈ 16 µg/mL) | – | –
12 | COc1cc(O)cc(O)c1CCC(=O)c1ccc(O)cc1 | 111 µM (≈ 32 µg/mL) | – | –
13 | COc1cc(O)cc(OC)c1CCC(=O)c1ccc(O)cc1 | 212 µM (≈ 64.1 µg/mL) | – | –
14 | CC1(C)S[C@@H]2[C@H](NC(=O)[C@H](N)c3ccc(O)cc3)C(=O)N2[C@H]1C(=O)O [AMOXICILLIN] | 0.08 µM (≈ 0.0292 µg/mL) | – | –
15 | COc1ccc(C(CCc2ccc(O)cc2OC)c2c(OC)cc(/C=C/c3ccc(O)cc3)cc2OC)cc1 (stereo not given) [COCHINCHINENENE A] | 60.8 µM (≈ 32 µg/mL) | > 9.5 µM | > 36.9 µM
16 | COc1ccc(C(CCc2ccc(O)cc2OC)c2c(O)cc(OC)cc2/C=C/c2ccc(O)cc2)cc1 (stereo not given) [COCHINCHINENENE B] | 62.5 µM (≈ 32 µg/mL) | 17.8 µM | > 39.1 µM
17 | COc1cc(O)ccc1CCC(c1ccc(O)cc1)c1c(/C=C/c2ccc(O)cc2)cc(O)cc1OC (stereo not given) [COCHINCHINENENE C] | 64.3 µM (≈ 32.1 µg/mL) | 26.7 µM | > 40.2 µM
18 | COc1cc(O)ccc1CCC(c1ccc(O)cc1)c1c(O)cc(O)cc1/C=C/c1ccc(O)cc1 (stereo not given) [COCHINCHINENENE D] | 66.1 µM (≈ 32 µg/mL) | > 41.3 µM | > 41.3 µM
19 | COc1cc(OC)c(C(CCc2ccc(O)cc2OC)c2ccc(O)cc2)cc1CCC(=O)c1ccc(O)cc1 (stereo not given) [COCHINCHINENIN B] | 29.5 µM (≈ 16 µg/mL) | 12.3 µM | > 36.9 µM
20 | COc1ccc(C(CCc2ccc(O)cc2OC)c2cc(CCC(=O)c3ccc(O)cc3)c(OC)cc2O)cc1 (stereo not given) [COCHINCHINENIN C] | 29.5 µM (≈ 16 µg/mL) | > 9.2 µM | > 36.9 µM
21 | COC1=CC(=O)C=C(OC)C1(O)CCC(=O)c1ccc(O)cc1 [COCHINCHINENONE] | 201 µM (≈ 64.1 µg/mL) | – | –
22 | Cc1ncc([N+](=O)[O-])n1CCO [METRONIDAZOLE] | 748 µM (≈ 128 µg/mL) | – | –
23 | COc1ccc(/C=C/c2cc(O)cc(O)c2)cc1 [RESVERATROL 4'-METHYL ETHER] | 264 µM (≈ 64.1 µg/mL) | – | –
24 | Oc1ccc(/C=C/c2cc(O)cc(O)c2)cc1 [RESVERATROL] | 281 µM (≈ 64.1 µg/mL) | – | –
